A short description of assay [1]: Her2 expression decrease, cell viability multiplex – SKBR3 breast tumor cells, AlphaScreen, ATP viability, primary screen (AID 461;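 active = Her2 level under about 52% in both replicate screens, with viability over 70% of control, limit read from the data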;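 as to Her2 level: lower value means less Her2 protein in the cells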;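 as to viability: percent of carrier control wells set as 100% viability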). The conditions noted are these: SKBR3 Her2 protein level, 18-24 h, measured here: SKBR3 viability, ATP luminescence, at 10 µM. (Alpha assays give light when donor and acceptor beads are brought close together.)
Assay [2] concerns the target Receptor tyrosine-protein kinase erbB-2 (Homo sapiens) (UniProt P04626). The description is as above. The conditions noted are these: 18-24 h, at 10 µM, stronger effect = lower value.
A short description of assay [3]: reduced viability of SK-BR-3 breast cancer cells – cell-based, 24 h, human, pilot screen (AID 572;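 active = viability at or below 10% of carrier control in both of two separate runs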;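 also: compound exposure lasted between 18 and 24 h rather than exactly 24 h; 100% = carrier-treated control wells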). The conditions noted are these: SK-BR-3 viability, CellTiter-Glo luminescence, at 10 µM, stronger effect = lower value. For orientation: In ATP-based viability assays light output follows the ATP content of the culture.
Assay [4] is described as follows: HUVEC growth inhibition – cell-based, human, primary screen (AID 575;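 active = viability at or below 30% in both replicate assays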;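 also: 100% = median of untreated cell wells with 0.1% DMSO on each plate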). The conditions noted are these: HUVEC proliferation, CellTiter-Glo luminescence, 72 h; at 10 µM; stronger effect = lower value. Put shortly:
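Test system: primary human umbilical vein endothelial cells. Quantity: 1250 cells/well. Compound: single 10 µM dose, 0.1% DMSO, from 5x medium stock. Timing: 72 h treatment at 37 °C. Detection: ATP-based CellTiter-Glo luminescent read. Benchmarks: vehicle and MePR control wells. Format: 384-well plates coated with collagen.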

Assay [5] can be described thus: H69AR cell proliferation blockers – human, duplicate replicates, primary screen (AID 580;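 active = viability at or under a set limit in both replicates, limit being median viability minus 3 SD, cut at about 48% in these data, passing the limit was not always enough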;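 also: 100% = mean luminescence of untreated wells and 0% = no signal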). The settings on record: H69AR lung tumor cells viability, ATP luminescence, 72 h; at 10 µM; stronger effect = lower value.
A short description of assay [6]: MRP1 drug-resistance reversers in H69AR cells – cell-based, doxorubicin co-treatment, pilot screen (AID 601). The conditions noted are these: CellTiter-Glo, 72 h, at 10 µM; for differential viability (reversal): stronger effect = higher value.
Assay [7] is described as follows: yeast transport mutant growth inhibition pilot in 384-well plates, post-Golgi transport modulator project (AID 636; in the data active = inhibition above about 31%). The conditions noted are these: absorbance 615 nm, about 18 h, stronger effect = higher value.
Assay [8] is described as follows: growth suppression of yeast trafficking mutant, preliminary HTS, modulators of trafficking downstream of Golgi apparatus project, 1536-format plate, OD 615 nm (AID 637; in the data active = inhibition above about 30%). The settings on record: yeast transport mutant growth, absorbance 615 nm, 18 h; stronger effect = higher value.
Setting [9] is: H69AR cells + 2 uM doxorubicin, measured here: viability with 2 uM doxorubicin, stronger effect = lower value.
Where [10] appears, read: H69AR cells, compound alone cytotoxicity.

14 molecules from PubChem BioAssay can be followed below.

SMILES strings stand for the structures. Calls of active or inactive are those of the source.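 The calls were made as follows, unless noted: active = viability loss from added drug above about 55%, and viability with drug at most 40%, in both replicates (limit read from the data, passing the limit was not always enough); inconclusive = both conditions met in only one replicate; inactive = neither replicate meets both conditions.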

Sequence of Receptor tyrosine-protein kinase erbB-2 (Homo sapiens) (P04626 whole entry, looked up): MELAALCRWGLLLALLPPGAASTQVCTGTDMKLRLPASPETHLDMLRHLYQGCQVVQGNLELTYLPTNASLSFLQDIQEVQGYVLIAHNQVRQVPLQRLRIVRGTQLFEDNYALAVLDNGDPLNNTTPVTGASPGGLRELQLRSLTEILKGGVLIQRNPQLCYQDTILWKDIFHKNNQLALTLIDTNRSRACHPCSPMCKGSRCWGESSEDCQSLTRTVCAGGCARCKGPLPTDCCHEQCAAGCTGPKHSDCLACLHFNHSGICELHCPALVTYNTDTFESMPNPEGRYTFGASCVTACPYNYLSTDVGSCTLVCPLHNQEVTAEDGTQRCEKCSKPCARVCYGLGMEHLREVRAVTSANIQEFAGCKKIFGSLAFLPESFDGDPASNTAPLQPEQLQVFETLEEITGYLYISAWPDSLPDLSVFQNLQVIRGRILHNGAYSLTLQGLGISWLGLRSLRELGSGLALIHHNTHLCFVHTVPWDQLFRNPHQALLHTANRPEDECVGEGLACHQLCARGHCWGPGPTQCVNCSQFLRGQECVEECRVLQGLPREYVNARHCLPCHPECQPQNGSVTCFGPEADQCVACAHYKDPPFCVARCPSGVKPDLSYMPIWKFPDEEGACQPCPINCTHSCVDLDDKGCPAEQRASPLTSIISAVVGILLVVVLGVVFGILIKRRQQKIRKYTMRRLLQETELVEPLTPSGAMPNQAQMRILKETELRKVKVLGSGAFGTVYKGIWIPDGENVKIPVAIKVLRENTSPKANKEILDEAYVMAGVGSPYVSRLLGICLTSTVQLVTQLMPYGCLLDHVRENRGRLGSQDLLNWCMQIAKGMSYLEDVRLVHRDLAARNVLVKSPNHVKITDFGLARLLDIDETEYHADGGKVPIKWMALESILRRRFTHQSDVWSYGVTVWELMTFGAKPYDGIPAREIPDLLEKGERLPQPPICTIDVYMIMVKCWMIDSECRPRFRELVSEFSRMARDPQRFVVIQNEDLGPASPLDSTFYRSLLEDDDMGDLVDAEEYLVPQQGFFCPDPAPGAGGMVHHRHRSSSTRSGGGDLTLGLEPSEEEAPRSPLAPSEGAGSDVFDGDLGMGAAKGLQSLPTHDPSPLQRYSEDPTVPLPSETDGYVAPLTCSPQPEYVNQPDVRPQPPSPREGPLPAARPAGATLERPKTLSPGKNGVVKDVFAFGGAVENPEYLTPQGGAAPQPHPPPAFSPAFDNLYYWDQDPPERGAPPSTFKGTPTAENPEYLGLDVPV

Take `Cn1c(N2CCC(C(N)=O)CC2)nc2c1c(=O)n(Cc1ccc(Br)cc1)c(=O)n2C`: the viability (as a rule, a read-out of living cells in per cent, often relative to untreated cells) is 95% in assay [1]; 95% (inactive) in assay [3]; 98.5% (inactive) in assay [4]; 102% (inactive) in assay [5]; 93.8% in assay [6] (setting [9]); 102% in assay [6] (setting [10]). The Her2 level in assay [2] is 84.5% (inactive). In addition, the differential viability (reversal) in assay [6] (H69AR cells + 2 uM doxorubicin) is 8.06% (inactive). In addition, the inhibition (in general, the change of the read-out against control, counted positive when it falls) was 3.38% (inactive) in assay [7] and -5.08% (inactive) in assay [8].

`CCC(C)NC(=O)CSC1=Nc2ccccc2C2=NC(CC(=O)NCc3ccccc3)C(=O)N12` (stereo not given): the viability in assay [1] is 96.5%; in assay [3], 96.5% (inactive); in assay [4] it was 85.7% (inactive); in assay [5], 107% (inactive); in assay [6] (setting [9]), 94.2%; in assay [6] (setting [10]) it was 107%. Besides, the Her2 level in assay [2] was 88% (inactive). Moreover, in assay [6] (H69AR cells + 2 uM doxorubicin), the differential viability (reversal) was 13.1% (inactive). The inhibition in assay [7] is -3.03% (inactive); in assay [8], -3.02% (inactive).

Regarding `Cc1cc(C)nc(NS(=O)(=O)c2ccc(NC(=O)Cn3c(=O)oc4ccccc43)cc2)n1`, the viability in assay [1] was 89.5%; in assay [3], 89.5% (inactive); in assay [4], 89% (inactive); in assay [5], 86.7% (inactive); in assay [6] (setting [9]), 84.2%; in assay [6] (setting [10]) it was 86.7%. Besides, the Her2 level in assay [2] is 101% (inactive). In addition, the differential viability (reversal) in assay [6] (H69AR cells + 2 uM doxorubicin) was 2.6% (inactive). The inhibition was -0.9% (inactive) in assay [7] and 2% (inactive) in assay [8].

Regarding `Nc1nonc1-n1nnc(C(=O)c2ccccc2)c1-c1ccccc1`, the viability is 96.5% in assay [1]; 96.5% (inactive) in assay [3]; 63.6% (inactive) in assay [4]; 99.4% (inactive) in assay [5]; 91.4% in assay [6] (setting [9]); 99.4% in assay [6] (setting [10]). Further, the Her2 level in assay [2] was 100% (inactive). Moreover, the differential viability (reversal) in assay [6] (H69AR cells + 2 uM doxorubicin) was 7.96% (inactive). Besides, the values for the inhibition in assay [7] and in assay [8] were -6.58% (inactive) and 6.03% (inactive), respectively.

`O=C(OCCCN1C(=O)c2ccccc2C1=O)c1ccco1`: the viability was 102% in assay [1]; 102% (inactive) in assay [3]; 96% (inactive) in assay [4]; 95.2% (inactive) in assay [5]; 93.9% in assay [6] (setting [9]); 95.2% in assay [6] (setting [10]). The Her2 level in assay [2] is 105% (inactive). The differential viability (reversal) in assay [6] (H69AR cells + 2 uM doxorubicin) is 1.29% (inactive). Further, the figures for the inhibition in assay [7] and in assay [8] were 0.79% (inactive) and -0.16% (inactive), respectively.

Turning to `COc1ccc2[nH]c(=O)c(CN(Cc3cccs3)Cc3nnnn3C(C)(C)C)cc2c1`, the viability is 77.5% in assay [1]; 77.5% (inactive) in assay [3]; 58.7% (inactive) in assay [4]; 73.5% (inactive) in assay [5]; 66.2% in assay [6] (setting [9]); 73.5% in assay [6] (setting [10]). Further, in assay [2], the Her2 level was 90% (inactive). Also, in assay [6] (H69AR cells + 2 uM doxorubicin), the differential viability (reversal) was 7.29% (inactive). The inhibition in assay [7] is -6.13% (inactive); in assay [8] it was -0.95% (inactive).

For `CC(C)CNC(=O)c1ccccc1NC(=O)CN(c1ccc2c(c1)OCCO2)S(C)(=O)=O`, the viability is 92% in assay [1]; 92% (inactive) in assay [3]; 96.8% (inactive) in assay [4]; 92.3% (inactive) in assay [5]; 90.8% in assay [6] (setting [9]); 92.3% in assay [6] (setting [10]). The Her2 level in assay [2] is 121% (inactive). For the same molecule, the differential viability (reversal) in assay [6] (H69AR cells + 2 uM doxorubicin) was 1.55% (inactive). Also, the inhibition is -0.27% (inactive) in assay [7] and -8.23% (inactive) in assay [8].

Turning to `CC(C)CCNC(=O)C(c1ccco1)N(CC1CCCO1)C(=O)Cn1nnc2ccccc21` (stereo not given), the viability is 100% in assay [1]; 100% (inactive) in assay [3]; 101% (inactive) in assay [4]; 94.4% (inactive) in assay [5]; 92.8% in assay [6] (setting [9]); 94.4% in assay [6] (setting [10]). In addition, in assay [2], the Her2 level was 100% (inactive). Moreover, the differential viability (reversal) in assay [6] (H69AR cells + 2 uM doxorubicin) is 1.64% (inactive). The inhibition was -0.67% (inactive) in assay [7] and -0.16% (inactive) in assay [8].

As to `CCCCn1c(SCC(=O)NCc2ccccc2)nc2ccc(N3CCOCC3)cc2c1=O`, the viability was 80% in assay [1]; 80% (inactive) in assay [3]; 98.1% (inactive) in assay [4]; 74% (inactive) in assay [5]; 79.8% in assay [6] (setting [9]); 74% in assay [6] (setting [10]). Besides, in assay [2], the Her2 level is 89.5% (inactive). Further, the differential viability (reversal) in assay [6] (H69AR cells + 2 uM doxorubicin) was -5.76% (inactive). In addition, the inhibition in assay [7] is -1.22% (inactive); in assay [8], 1.8% (inactive).

Consider `CCc1nnc(NC(=O)c2ccc(-c3cccc(C(F)(F)F)c3)o2)s1`, for which the viability in assay [1] is 102%; in assay [3], 102% (inactive); in assay [4] it was 102% (inactive); in assay [5], 91.4% (inactive); in assay [6] (setting [9]) it was 80.2%; in assay [6] (setting [10]), 91.4%. In addition, in assay [2], the Her2 level is 130% (inactive). In addition, the differential viability (reversal) in assay [6] (H69AR cells + 2 uM doxorubicin) is 11.2% (inactive). Moreover, the inhibition is -5.6% (inactive) in assay [7] and -4.03% (inactive) in assay [8].

As to `O=C(NCC1COc2ccccc2O1)c1ccc(NC(=O)c2ccco2)cc1` (stereo not given), the viability in assay [1] was 85.5%; in assay [3], 85.5% (inactive); in assay [4], 105% (inactive); in assay [5], 99.1% (inactive); in assay [6] (setting [9]), 92.4%; in assay [6] (setting [10]), 99.1%. In assay [2], the Her2 level is 83% (inactive). Further, the differential viability (reversal) in assay [6] (H69AR cells + 2 uM doxorubicin) is 6.69% (inactive). The inhibition in assay [7] is 0% (inactive); in assay [8], -2.33% (inactive).

Turning to `COc1ccc(Cl)cc1NC(=O)COc1cccc(-n2cnnn2)c1`, the viability in assay [1] is 110%; in assay [3], 110% (inactive); in assay [4] it was 98.5% (inactive); in assay [5], 86.4% (inactive); in assay [6] (setting [9]) it was 81.5%; in assay [6] (setting [10]), 86.4%. In addition, in assay [2], the Her2 level was 80% (inactive). For the same molecule, the differential viability (reversal) in assay [6] (H69AR cells + 2 uM doxorubicin) was 4.85% (inactive). Moreover, the inhibition was -5.87% (inactive) in assay [7] and 1.61% (inactive) in assay [8].

Turning to `CN(Cc1ccccc1)Cc1nc2c([nH]1)c(=O)[nH]c(=O)n2C`, the viability is 92% in assay [1]; 92% (inactive) in assay [3]; 79.2% (inactive) in assay [4]; 90.9% (inactive) in assay [5]; 82.6% in assay [6] (setting [9]); 90.9% in assay [6] (setting [10]). Besides, the Her2 level in assay [2] is 90.5% (inactive). Besides, the differential viability (reversal) in assay [6] (H69AR cells + 2 uM doxorubicin) was 8.36% (inactive). Moreover, the results for the inhibition in assay [7] and in assay [8] were -3.6% (inactive) and -1.31% (inactive), respectively.

In the case of `CCOC(=O)Cc1csc(NC(=O)CSc2nnc(-c3ccncc3)n2Cc2ccco2)n1`, the viability is 107% in assay [1]; 107% (inactive) in assay [3]; 94.1% (inactive) in assay [4]; 97.6% (inactive) in assay [5]; 89.9% in assay [6] (setting [9]); 97.6% in assay [6] (setting [10]). Moreover, the Her2 level in assay [2] is 82.5% (inactive). In addition, the differential viability (reversal) in assay [6] (H69AR cells + 2 uM doxorubicin) was 7.66% (inactive). For the same molecule, the values for the inhibition in assay [7] and in assay [8] were -5.14% (inactive) and 5.24% (inactive), respectively.
